In ChEMBL document CHEMBL5149984, “Discovery of HN37 as a Potent and Chemically Stable Antiepileptic Drug Candidate” (J Med Chem, 2021):

Key:
[1] = target: Potassium voltage-gated channel subfamily KQT member 2 (Rattus norvegicus) (UniProt O88943); experiment: Agonist activity at rat Kv7.2 channel expressed in CHO cells assessed as shift of half voltage of maximal activation at 10 uM by whole cell patch clamp based electrophysiological method; conditions: filed as agonist
Method in brief: (§1)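 Rat KCNQ2 cotransfected with EGFP plasmid by Lipofectamine 3000 into CHO cells (DMEM/F12, 10% FBS; split 24 h before transfection). Whole-cell recording at room temperature. Pipette: 145 mM KCl, 1 mM MgCl2, 5 mM EGTA, 10 mM HEPES, 5 mM MgATP, pH 7.3. Bath, constantly perfused: 140 mM NaCl, 5 mM KCl, 2 mM CaCl2, 1.5 mM MgCl2, 10 mM glucose, 10 mM HEPES, pH 7.4. Signals filtered at 1 kHz. Compound at 10 μM. I/I0 is outward current amplitude with over without compound. ΔV1/2 is the shift in V1/2 from Boltzmann fits of activation curves. Mean ± SEM.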

[2] = target: Potassium voltage-gated channel subfamily KQT member 2 (Rattus norvegicus) (UniProt O88943); experiment: Agonist activity at rat Kv7.2 channel expressed in CHO cells assessed as amplitude change of outward current at 10 uM by whole cell patch clamp based electrophysiological method; conditions: filed as agonist; method in brief: as §1
[3] = species on record: Mus musculus; experiment: Anticonvulsant activity in Kunming mouse assessed as reduction in MES-induced seizure after 1 hr; format: functional
Method in brief: (§2)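 MES test in male KM mice. Compounds freshly suspended in 0.5% CMC-Na and given by gavage at 20 mL/kg; 160 V stimulus through ear clips. Protection scored as absence of hindlimb tonic extension; time course at 0.25, 0.5, 1 and 2 h, otherwise tested at 1 h. ED50 from dose−response by nonlinear regression; Fisher's exact test versus vehicle.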

[4] = Neurotoxicity in po dosed Kunming mouse assessed as motor impairment after 1 hr by rotarod test; format: toxicity, organism-based; conditions: in vivo, po, 1 h
Method in brief: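 Male KM mice dosed intragastrically with compound freshly suspended in 0.5% CMC-Na. Rotarod performance scored 1 h after dosing as the fraction of animals showing motor impairment. Fisher's exact test versus vehicle; TD50 from nonlinear dose−response fit.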

[5] = species on record: Mus musculus; experiment: Anticonvulsant activity in C57BL/6 mouse 6 Hz seizure model at 44 mA measured after 1 hr; format: functional
[6] = species on record: Mus musculus; experiment: Anticonvulsant activity in C57BL/6 mouse 6 Hz seizure model at 32 mA measured after 1 hr; format: functional
[7] = species on record: Mus musculus; experiment: Anticonvulsant activity in Kunming mouse assessed as reduction in Sc-PTZ induced seizure after 1 hr; format: functional
Method in brief: (§3)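 sc-PTZ test in male KM mice. Compound suspended in 0.5% CMC-Na and given orally 1 h before PTZ (freshly dissolved in normal saline, 100 mg/kg). Protection against clonic seizures scored; ED50 by nonlinear regression.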

[8] = system: Mus musculus; experiment: Anticonvulsant activity in pentylenetetrazol induced Kunming mouse model of seizure at 30 mg/kg, po after 1 hr; format: functional; method in brief: as §3
[9] = system: Mus musculus; experiment: Anticonvulsant activity in MES induced Kunming mouse model of seizure at 30 mg/kg, po after 1 hr; format: functional; method in brief: as §2

Chain of Potassium voltage-gated channel subfamily KQT member 2 (Rattus norvegicus) (O88943 whole entry, the tested form may be a part): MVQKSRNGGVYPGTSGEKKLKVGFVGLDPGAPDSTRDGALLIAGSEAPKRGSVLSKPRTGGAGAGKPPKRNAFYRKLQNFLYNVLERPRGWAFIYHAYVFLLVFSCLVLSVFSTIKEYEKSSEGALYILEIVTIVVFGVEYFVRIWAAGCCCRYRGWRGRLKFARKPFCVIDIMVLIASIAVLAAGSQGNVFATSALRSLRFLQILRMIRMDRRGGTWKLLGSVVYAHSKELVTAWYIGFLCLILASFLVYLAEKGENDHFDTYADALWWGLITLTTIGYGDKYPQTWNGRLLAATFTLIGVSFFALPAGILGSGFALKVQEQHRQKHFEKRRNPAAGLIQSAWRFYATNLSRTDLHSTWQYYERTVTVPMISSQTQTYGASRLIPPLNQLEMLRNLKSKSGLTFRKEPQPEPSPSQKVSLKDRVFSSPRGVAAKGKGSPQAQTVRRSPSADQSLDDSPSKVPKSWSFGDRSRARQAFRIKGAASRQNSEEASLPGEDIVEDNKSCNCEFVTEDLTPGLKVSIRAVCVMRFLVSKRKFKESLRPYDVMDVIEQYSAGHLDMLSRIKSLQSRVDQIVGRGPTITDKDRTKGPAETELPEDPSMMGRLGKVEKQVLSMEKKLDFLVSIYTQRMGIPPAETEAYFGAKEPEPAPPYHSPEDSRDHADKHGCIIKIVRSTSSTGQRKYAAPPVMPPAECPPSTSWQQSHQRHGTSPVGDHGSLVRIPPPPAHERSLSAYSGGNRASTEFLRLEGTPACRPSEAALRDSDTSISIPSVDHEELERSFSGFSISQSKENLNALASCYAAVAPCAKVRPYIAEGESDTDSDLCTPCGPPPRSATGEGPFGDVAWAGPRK

In the case of `C#CCN(Cc1ccc(F)cc1)c1ccc(NC(C)=O)cc1`, the Activity [1] is reported as -6.09 mV and the Activity [2] is reported as 1.8.
`CC[C@H](C(N)=O)N1CCCC1=O` [LEVITIRACETAM] gave an ED50 [3] greater than 500 mg/kg, an Activity [4] greater than 500 mg/kg and an ED50 [5] of 376 mg/kg. For the same molecule, the ED50 [6] was 41.5 mg/kg and the ED50 [7] was greater than 500 mg/kg.
Molecule `C#CCN(Cc1ccc(F)c(C(F)(F)F)c1)c1ccc(NC(=O)OC)cc1` has an Activity [1] of -15.6 mV and an Activity [2] of 1.33.
In the case of `C#CCN(Cc1ccc(F)cc1)c1ccc(NC(=O)OC)cc1F`, the Activity [1] is reported as -9.06 mV and the Activity [2] is reported as 1.39.
Work on `C#CCN(Cc1ccc(F)cc1)c1ccc(NC(=O)OC)c(Cl)c1` yielded an Activity [1] of -7.06 mV and an Activity [2] of 1.09.
With `C#CCN(Cc1ccc(F)cc1)c1cccc(NC(=O)OC)c1` the Activity [1] was 3.6 mV and the Activity [2] was 1.65.
In the case of `C#CCN(Cc1ccc(F)cc1)c1ccc(NC(=O)OCC(C)C)cc1`, the Activity [1] is reported as -14.3 mV and the Activity [2] is reported as 1.23.
For `C#CCN(Cc1ccc(F)cc1)c1ccc(NC(=O)OC)c(F)c1`, the Activity [1] was -22 mV and the Activity [2] was 2.09.
`C#CCN(Cc1ccc(F)cc1)c1ccc(NC(=O)OCc2ccccc2)cc1` gave an Activity [1] of -11.5 mV and an Activity [2] of 2.09.
Molecule `C#CCN(Cc1ccc(F)cc1)c1ccc(F)c(NC(=O)OC)c1` has an Activity [1] of -18.7 mV and an Activity [2] of 2.75.
Work on `C#CCN(Cc1ccc(F)cc1)c1ccc(NC(=O)OCC)cc1` yielded an Activity [1] of -7.26 mV and an Activity [2] of 1.99.
Work on `C#CCN(Cc1ccc(F)cc1)c1ccc(NC(=O)OC)c(OC(F)(F)F)c1` yielded an Activity [1] of -13.2 mV and an Activity [2] of 1.24.
With `C#CCN(Cc1ccc(F)cc1)c1ccc(NC(=O)OCC=C)cc1` the Activity [1] was -14.5 mV and the Activity [2] was 1.01.
Molecule `C#CCN(Cc1cccc(OC)c1)c1ccc(NC(=O)OC)cc1` has an Activity [1] of -12.5 mV and an Activity [2] of 2.72.
For `CC1(C)O[C@@H]2[C@@H](CO[C@@]3(COS(N)(=O)=O)OC(C)(C)O[C@@H]23)O1` [TOPIRAMATE], the ED50 [3] was 35.5 mg/kg, the Activity [4] was 379.2 mg/kg and the ED50 [5] was greater than 500 mg/kg. The ED50 [6] was greater than 500 mg/kg and the ED50 [7] was greater than 200 mg/kg.
Molecule `C#CCN(Cc1ccc(F)cc1)c1ccc(NC(=O)OC(C)(C)C)cc1` has an Activity [1] of -19.4 mV and an Activity [2] of 1.05.
In the case of `C#CCN(Cc1ccc(F)cc1)c1ccc(NC(=O)OCC2COC(C)(C)O2)cc1` (stereo not drawn), the Activity [1] is reported as -3.95 mV and the Activity [2] is reported as 2.11.
For `C#CCN(Cc1ccccc1F)c1ccc(NC(=O)OC)cc1`, the Activity [1] was -7.6 mV and the Activity [2] was 2.31.
Work on `C#CCN(Cc1ccc(F)cc1)c1ccccc1NC(=O)OC` yielded an Activity [2] of 0.95.
`C#CCN(Cc1ccc(F)cc1)c1ccc(NC(=O)OCC)c(N)c1` showed an Activity [1] of -47.9 mV and an Activity [2] of 1.53.
`C#CCN(Cc1ccc(F)cc1)c1ccc(NC(=O)OC)cc1C` gave an Activity [1] of -3.42 mV and an Activity [2] of 1.4.
`C#CCN(Cc1ccc(F)cc1)c1ccc(NC(=O)OC)c(C#N)c1` gave an Activity [1] of -5.1 mV and an Activity [2] of 0.52.
Work on `C#CCN(Cc1ccc(Br)cc1)c1ccc(NC(=O)OC)cc1` yielded an Activity [1] of -25.1 mV and an Activity [2] of 3.75.
`C#CCN(Cc1ccc(C)cc1)c1ccc(NC(=O)OC)cc1` gave an Activity [1] of -5.77 mV and an Activity [2] of 1.05.
Molecule `C#CCN(Cc1ccc(F)cc1)c1ccc(NC(=O)OC)cc1C#N` has an Activity [1] of -9.62 mV and an Activity [2] of 1.94.
`C#CCN(Cc1ccc(F)c(F)c1)c1ccc(NC(=O)OC)cc1` gave an Activity [1] of -14.9 mV and an Activity [2] of 2.52.
With `C#CCN(Cc1ccc(F)cc1)c1ccc(NC(=O)OC)c(C)c1` the Activity [1] was -23.3 mV and the Activity [2] was 4.8.
`C#CCN(Cc1ccc(F)cc1)c1ccc(NC(=O)OC)cc1Cl` showed an Activity [1] of -2.06 mV and an Activity [2] of 1.19.
Work on `C#CCN(Cc1ccccc1Cl)c1ccc(NC(=O)OC)cc1` yielded an Activity [1] of -16.5 mV and an Activity [2] of 2.29.
Molecule `C#CCN(Cc1ccc(F)cc1)c1ccc(NC(=O)OC)c(C(F)(F)F)c1` has an Activity [1] of -10.4 mV and an Activity [2] of 1.42.
`C#CCN(Cc1ccc(F)cc1)c1ccc(NC(=O)OC)cc1` showed an Activity [8] of 60%, an Activity [9] of 50% and an Activity [1] of -24.2 mV. For the same molecule, the Activity [2] was 3.27.
In the case of `C#CCN(Cc1cccc(F)c1)c1ccc(NC(=O)OC)cc1`, the Activity [1] is reported as -21.1 mV and the Activity [2] is reported as 2.33.
In the case of `C#CCN(Cc1ccc(F)cc1)c1c(C)cc(NC(=O)OC)cc1C`, the Activity [1] is reported as 13.5 mV and the Activity [2] is reported as 0.72.
